Compound activity (PubChem BioAssay)
The list is not random: actives were taken first. Their share in the collection is about 1.4%.
CRFBP-R2 block: antagonists of CRF-BP/CRF-R2 complex, primary screen, cell-based, HEK293, calcium dye fluorescence, uHTS; actives 0.59% (n = 350,000); inhibition, % at 11.8 µM; CRF-induced calcium fluorescence; AID 588475, 2011;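 active = inhibition of the ligand-induced calcium signal above about 50% at the single tested concentration, limit read from the data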
Tn7 DDE FP: inhibitors of Tn7 peptide binding to fibrin DD(E), primary screen, biochemical, fluorescence polarization, human fibrin, Tn7 probe. Fibrinogen beta chain (Homo sapiens), P02675. FP displacement of FITC-Tn7 peptide from fibrin DD(E); 0% = median of compound wells per plate. inhibition, % at 8.3 µM. actives 0.13% (n = 370,000);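 active = inhibition above the mean of compounds falling within the control limits plus 3 SD of them, cut at about 14% in these data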;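 also: 0% = plate median of compound wells and 100% = 10 µM Aha-Tn7 peptide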
Target sequence (P02675 whole entry, looked up): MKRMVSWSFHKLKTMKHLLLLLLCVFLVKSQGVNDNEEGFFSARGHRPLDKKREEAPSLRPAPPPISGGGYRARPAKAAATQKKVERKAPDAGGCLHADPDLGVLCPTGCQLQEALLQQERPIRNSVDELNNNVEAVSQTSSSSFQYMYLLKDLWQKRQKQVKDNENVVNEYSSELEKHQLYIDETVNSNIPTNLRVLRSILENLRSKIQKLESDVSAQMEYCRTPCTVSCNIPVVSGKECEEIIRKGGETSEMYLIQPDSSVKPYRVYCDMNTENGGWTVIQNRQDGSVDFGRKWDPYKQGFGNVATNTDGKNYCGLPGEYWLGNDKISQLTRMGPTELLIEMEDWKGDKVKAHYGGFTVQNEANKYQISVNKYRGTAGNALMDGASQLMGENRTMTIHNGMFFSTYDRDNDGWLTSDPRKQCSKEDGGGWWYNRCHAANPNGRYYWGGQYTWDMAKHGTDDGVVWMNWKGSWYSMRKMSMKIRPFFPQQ
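Assay system: Human fibrin DD(E) protein | Medium: Tris buffer with calcium and detergent, pH 7.8 | Reagent: 0.1 µM fluorescent Tn7 | Compound dosing: Single point at 8.3 µM | Times: 10 min preincubation, 3 h with tracer, room temperature | Detection: Fluorescence polarization of the labelled Tn7 tracer | Controls: Aha-Tn7 high control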
RTF Ca sens act: cardiac RTF calcium sensitivity activators, primary screen, biochemical, IANBD-TnC fluorescence, EC20 calcium; Troponin I, cardiac muscle (Homo sapiens) + Troponin T, cardiac muscle (Homo sapiens) + …; IANBD-labeled TnC RTF fluorescence at EC20 calcium; 0% EC20 calcium, 100% full calcium; activation, % at 7.2 µM; actives 0.24% (n = 340,000); AID 493008, 2010;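 active = activation above the mean over all tested compounds plus 3 SD, cut at about 30% in these data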;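 also: rise in fluorescence read as greater calcium sensitivity of cardiac thin filaments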
RTF Ca sens inh: cardiac RTF calcium sensitivity inhibitors, primary screen, biochemical, IANBD-TnC fluorescence, EC70 calcium. inhibition, % at 7.15 µM. actives 0.12% (n = 340,000). Troponin I, cardiac muscle (Homo sapiens) + Troponin T, cardiac muscle (Homo sapiens) + …. IANBD-labeled cardiac RTF, Ca2+ fluorescence. AID 493244, 2011;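 active = inhibition above the mean inhibition of all tested compounds plus 3 SD, cut at about 17% in these data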;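 also: assay run at fixed EC70 calcium of 1.6 mM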
DDE Tn6 FP inh: inhibitors of Tn6 peptide binding to fibrin DD(E), primary screen, biochemical, fluorescence polarization, human fibrin, Tn6 probe; AID 720509, 2013; actives 0.21% (n = 370,000); Fibrin DD(E) TRITC-Tn6 fluorescence polarization displacement; inhibition, % at 8.3 µM; Fibrinogen beta chain (Homo sapiens), P02675;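 active = inhibition above a per-campaign cutoff: mean of compounds within control limits plus 3 SD, cut at about 15% in these data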;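 also: 0% = median of all compound wells on the plate and 100% = blocking peptide control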
CRFBP-R2 agonist: agonists of CRF-BP/CRF-R2 complex, primary screen, cell-based, HEK293, calcium dye fluorescence, uHTS | CRF-binding protein / CRF receptor 2 complex (human) | activation, % at 13.2 µM | AID 588473, 2011 | actives 0.46% (n = 350,000) | calcium dye fluorescence (FLIPR); percent of saturating CRF peptide response;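 active = activation of at least 50%, plus an integration ratio under a set limit after plate pattern correction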;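 also: plate controls were neutral control wells without compound for no effect and CRF at EC100 for full effect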
* = called active by the depositor; i = inactive; . = no result given.

SMILES | CRFBP-R2 block | Tn7 DDE FP | RTF Ca sens act | RTF Ca sens inh | DDE Tn6 FP inh | CRFBP-R2 agonist
COC(=O)c1ccccc1NC(=O)CSc1nc(C)cc(C)n1 | 33.6 | 1.4 | 5.6 | 0.8 | 3.2 | 0.1
COC(=O)c1scc2c(=O)cc(C(F)(F)F)[nH]c12 | -18.3 | 3.4 | -1.0 | -0.3 | -3.7 | 62.7*
N#CC1=C(N)Oc2cc(N)ccc2C1c1ccsc1 (stereo not given) | 21.5 | 6.9 | 4.3 | 1.5 | 7.5 | -0.3
c1nnc(NC2=NCCC2)s1 | -4.5 | 5.4 | 3.8 | 6.4 | 5.1 | -2.7
O=c1oc2c3c4c(cc2c(C(F)(F)F)c1CCN1CCOCC1)CCCN4CCC3 | i | -6.0 | 70.0* | -68.2 | 6.2 | 708.1
CC1C(=O)N(Cc2cn(CCC3OCCO3)nn2)CCS(=O)(=O)N1Cc1ccc(-c2ccc(Cl)c(Cl)c2)cc1 (stereo not given) | -2.4 | 6.7 | . | . | 5.2 | -0.3
CSc1ccc(S(=O)(=O)NCC(=O)OCC(=O)N(C)Cc2ccccc2)cc1[N+](=O)[O-] | 12.6 | 6.7 | -0.4 | -2.9 | 4.7 | -0.1
CCC(=O)N=c1sc2c(OC)ccc(OC)c2n1C | -2.6 | 0.7 | 2.4 | -3.0 | 3.5 | -1.7
ON=C1CCC2CCCCC2C1 (stereo not given) | -30.8 | -2.5 | . | . | 1.2 | 0.2
Cn1nccc1-c1coc2c(C(=O)NCc3ccccc3)cccc12 | . | 1.2 | . | . | 1.1 | .
Cc1cccc(N2CCN(C(=O)c3ccc4c(c3)OCCO4)CC2)c1C | -2.0 | 1.4 | 3.4 | -5.4 | 3.9 | -4.3
Cc1cc(=O)oc(C)c1C(=O)Nc1ccc2ncccc2c1 | -63.7 | 2.0 | 74.2* | -32.3 | -4.6 | 78.2*
C[C@@H]1CN([C@@H](C)COC(=O)C(C)(C)C)C(=O)c2cc(NC(=O)Nc3ccccc3)ccc2O[C@@H](C)CCCCO[C@H]1CN(C)S(=O)(=O)c1ccc(F)cc1 | . | -5.3 | . | . | -16.2 | .
CC(=O)Nc1ccc(NC(=O)CSc2ccc(-c3ccc4c(c3)OCO4)nn2)cc1 | 38.6 | 3.1 | 1.2 | 0.3 | 2.1 | -3.4
O=C(CCC(=O)N1CCOc2ccc(Cl)cc21)NCc1ccccc1 | -85.2 | -4.5 | 2.2 | -4.4 | -1.2 | 243.4*
CCOC(=O)C1=CCN(S(=O)(=O)c2ccccc2C)C1c1ccc(F)cc1 (stereo not given) | . | -2.1 | . | . | 0.4 | .
C=CCn1c(C)cc(C(=O)CSc2nnc(Cc3ccccc3)o2)c1C | 56.0* | -10.5 | 2.6 | -3.9 | 5.0 | -0.7
CN(C)c1ccc(-c2ccnc3c2CC(C)(C(=O)NCC2CCOCC2)O3)cc1 (stereo not given) | . | -10.0 | . | . | -10.5 | .
O=c1c2ccc(Cl)cc2nc(-c2ccc([N+](=O)[O-])cc2)n1O | 14.7 | 6.6 | 5.5 | 0.8 | 0.7 | 59.2*
S=c1[nH]nc(-c2cc(-c3ccccc3)n[nH]2)n1/N=C/C=C/c1ccco1 | 35.9 | 0.6 | . | . | 7.0 | 0.4
Cc1c(Cl)cccc1N1C(=O)c2ccccc2C1=O | 50.7* | 0.4 | 3.5 | -4.0 | -2.0 | -1.0
COc1cc(C(=O)COC(=O)c2ccc3c(c2)OCCO3)cc(OC)c1OC | -6.9 | -7.7 | . | . | 2.6 | 0.8
CC1CC(C)CN(C2CCCCC2NS(=O)(=O)c2ccc(Cl)cc2)C1 (stereo not given) | -10.6 | 6.8 | -2.9 | -3.1 | -4.5 | 54.8*
CCCCCCCCCSc1n[nH]c(N)n1 | 68.9* | 3.3 | -6.7 | -5.5 | 13.2 | -0.8
C=CCC[C@H](Cc1ccc(F)cc1)C(=O)OC[C@@H](Cc1c[nH]c2ccccc12)NC(=O)[C@@H](CC=C)CC(=O)N[C@@H](CO)Cc1ccccc1 | 2.1 | -1.5 | -1.3 | -3.1 | -0.3 | 0.4
SMILES | CRFBP-R2 block | Tn7 DDE FP | RTF Ca sens act | RTF Ca sens inh | DDE Tn6 FP inh | CRFBP-R2 agonist
C#CC1(O)C2C=C(OC)C(=O)C1C(c1ccccc1)C2C (stereo not given) | . | 4.0 | . | . | 1.5 | .
C[C@@H]1C[C@H]2O[C@@H]2/C=C\C=C\C(=O)Cc2cc(O)cc(O)c2C(=O)O1 | . | -2.3 | . | . | 5.4 | .
CCOc1cc(N2CCC(O)CC2)ccc1Nc1ncc2c(n1)N(C)c1ccccc1C(=O)N2C | . | 2.2 | . | . | 0.6 | .
CCOC(=O)N(C)c1c(CC)nc2c(OCc3ccc(Cl)cc3Cl)cccn12 | . | 1.6 | . | . | -11.6 | .
CC(C)N1CCc2c(sc(NC(=O)c3ccc(S(=O)(=O)N4CCOCC4)cc3)c2C#N)C1 | -64.9 | . | 9.1 | -28.0 | . | 131.1*
CC(C)(C)c1ccc(N/N=C(\C#N)S(=O)(=O)C(C)(C)C)cc1 | 12.1 | -0.8 | -0.3 | -8.2 | 6.3 | 28.4
C=CCN1C(=O)/C(=C/c2ccc(OC(C)=O)c(OCC)c2[N+](=O)[O-])SC1=S | 58.8* | -4.2 | -5.6 | -5.0 | -0.1 | 46.1
CCN1/C(=C/c2ccc3cccc(C)c3[n+]2CC)Sc2ccccc21 | -296.7 | -26.2 | 13.5 | -67.8 | -2.7 | 205.1*
CCCCNC(=O)C1(C(=O)c2ccc(OC)cc2)CC(c2ccccc2C(F)(F)F)=NO1 (stereo not given) | . | 12.0 | . | . | -1.1 | .
CCOC(=O)[C@]12CCCCC/C=C\1N(Cc1ccc(OC)cc1)C(=O)[C@H]2CC(=O)N1CCSCC1 | . | 9.1 | . | . | 3.9 | .
Cn1c(/C(C#N)=C/c2cccc(O)c2)nc2ccccc21 | -26.8 | 0.8 | -0.1 | -14.2 | -0.3 | -0.2
O=C(Nc1ccccc1)c1ccc(NCCc2ccccc2)c([N+](=O)[O-])c1 | 16.0 | 1.8 | 96.3* | -4.7 | -0.3 | -1.5
O=C(NC(=O)c1ccccc1O)c1ccc(C(F)(F)F)cc1 | 52.0* | -1.9 | . | . | 1.6 | 54.6*
Cc1cc(C)c(OCC(=O)Nc2ccccc2N2CCOCC2)c(C)c1 | -71.7 | -1.7 | 1.1 | -4.2 | -4.9 | 53.2*
COc1ccc(-n2c(O)c(/C=N/NS(=O)(=O)c3ccc(C)c([N+](=O)[O-])c3)c3ccccc3c2=O)cc1OC | -38.8 | -0.8 | 127.5* | -63.9 | -6.5 | 11.9
CN1CCC/C1=C/C=C1\SC(=S)NC1=O | -132.1 | -3.9 | 471.1* | i | 0.7 | 149.1*
CCN(CC(=O)Nc1ccccc1C(F)(F)F)C(=O)c1ccc(-n2nc(C)c(CCC(=O)OC)c2C)cc1 | -2.9 | 2.7 | 62.2* | -74.5 | -6.1 | 0.9
COC(=O)Cn1c(C)c(/C=C/c2cc[n+](C)cc2)c2ccccc21 | -5.6 | -13.5 | 64.0* | -80.4 | -9.1 | 39.3
Cc1nn(S(=O)(=O)c2cccs2)c(C)c1Sc1ccc([N+](=O)[O-])cc1 | 58.5* | -2.2 | 0.8 | -8.2 | -3.9 | 1.0
